Test results: ChEMBL document CHEMBL1141423, “Antimicrobial ambiguines from the cyanobacterium Fischerella sp. collected in Israel” (2007)
Values after ≈ are worked out from the molar mass of the structure shown.

Assays:
Format in all cases: functional
Candida albicans = assay: Antifungal activity against Candida albicans ATCC 90028
Summary of the method: (§1)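 Yeasts were tested in YPD broth, with amphotericin B as the reference antifungal.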

Escherichia coli = assay: Antibacterial activity against Escherichia coli ESS K12
Summary of the method: (§2)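 Broth-based antibacterial test run in LB broth, with puramycin as the reference agent.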

[1] = Antibacterial activity against Staphylococcus albus; summary of the method: as §2
Bacillus subtilis = assay: Antibacterial activity against Bacillus subtilis; summary of the method: as §2
Saccharomyces cerevisiae = assay: Antifungal activity against Saccharomyces cerevisiae; summary of the method: as §1

MIC (Candida albicans) [µg/mL]	MIC (Escherichia coli) [µg/mL]	MIC [1] [µg/mL]	MIC (Bacillus subtilis) [µg/mL]	MIC (Saccharomyces cerevisiae) [µg/mL]	Structure (SMILES)
1.56 (≈ 1.69 µM)					C[C@@H]1[C@H](O)[C@@H](C)/C=C/C=C/C=C/C=C/C=C/C=C/C=C/[C@H](O[C@@H]2O[C@H](C)[C@@H](O)[C@H](N)[C@@H]2O)C[C@@H]2O[C@](O)(C[C@@H](O)C[C@@H](O)[C@H](O)CC[C@@H](O)C[C@@H](O)CC(=O)O[C@H]1C)C[C@H](O)[C@H]2C(=O)O [AMPHOTERICIN B]
	0.312 (≈ 0.536 µM)	0.156 (≈ 0.268 µM)	2.5 (≈ 4.3 µM)		CN[C@@H]1[C@H](O[C@H]2[C@H](O[C@H]3[C@H](O)[C@@H](O)[C@H](N=C(N)N)[C@@H](O)[C@@H]3N=C(N)N)O[C@@H](C)[C@]2(O)C=O)O[C@@H](CO)[C@H](O)[C@H]1O [STREPTOMYCIN]
				0.312 (≈ 0.662 µM)	COc1ccc(C[C@H](N)C(=O)N[C@H]2[C@@H](O)[C@H](n3cnc4c(N(C)C)ncnc43)O[C@@H]2CO)cc1 [PUROMYCIN]
6.25 (≈ 16.8 µM)	10 (≈ 26.8 µM)	0.625 (≈ 1.68 µM)	1.25 (≈ 3.36 µM)	5 (≈ 13.4 µM)	[C-]#[N+][C@@H]1[C@@H]2c3c(C(C)(C)C=C)[nH]c4cccc(c34)C(C)(C)[C@H]2CC[C@]1(C)C=C

Structure (SMILES)	MIC (Candida albicans) [µg/mL]	MIC (Escherichia coli) [µg/mL]	MIC [1] [µg/mL]	MIC (Bacillus subtilis) [µg/mL]	MIC (Saccharomyces cerevisiae) [µg/mL]
C=C[C@@]1(C)CC[C@@H]2C(C)(C)c3cccc4[nH]c5c(c34)[C@@]2(O)[C@]1(C#N)[C@H]1O[C@H]1C5(C)C [AMBIGUINE I ISONITRILE]	0.39 (≈ 0.969 µM)	2.5 (≈ 6.21 µM)	0.078 (≈ 0.194 µM)	0.312 (≈ 0.775 µM)	0.312 (≈ 0.775 µM)
